From ChEMBL document CHEMBL1138080, “Design and synthesis of novel 2-amino-5-hydroxyindole derivatives that inhibit human 5-lipoxygenase” (J Med Chem, 2006)

Columns and labels:
[1] = target: T1, Polyunsaturated fatty acid 5-lipoxygenase (Homo sapiens) (UniProt P09917); assay: Inhibition of 5-LOX in A-23187-stimulated […] at 10 uM
T1 sequence (whole entry): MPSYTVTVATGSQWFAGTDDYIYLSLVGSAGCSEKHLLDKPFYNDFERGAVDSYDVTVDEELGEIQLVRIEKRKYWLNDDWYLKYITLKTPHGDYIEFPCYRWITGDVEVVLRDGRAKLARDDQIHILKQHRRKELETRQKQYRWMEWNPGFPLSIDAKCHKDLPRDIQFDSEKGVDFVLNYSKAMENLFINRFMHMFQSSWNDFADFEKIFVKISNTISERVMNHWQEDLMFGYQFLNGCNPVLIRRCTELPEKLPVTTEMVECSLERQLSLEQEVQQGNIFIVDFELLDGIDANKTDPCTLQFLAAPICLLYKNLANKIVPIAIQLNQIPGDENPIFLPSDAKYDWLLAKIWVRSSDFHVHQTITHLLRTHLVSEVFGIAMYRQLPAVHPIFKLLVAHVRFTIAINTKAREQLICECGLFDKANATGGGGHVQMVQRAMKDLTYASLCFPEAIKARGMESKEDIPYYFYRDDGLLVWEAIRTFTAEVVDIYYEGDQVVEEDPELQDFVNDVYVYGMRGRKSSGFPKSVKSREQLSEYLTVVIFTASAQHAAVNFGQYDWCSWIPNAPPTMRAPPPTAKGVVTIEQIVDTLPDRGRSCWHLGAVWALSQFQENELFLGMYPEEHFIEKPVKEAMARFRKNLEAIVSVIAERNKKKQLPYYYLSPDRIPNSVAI
Summary of the method: (§1)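 Freshly isolated human PMNL (10^7 in 1 mL PBS with 1 mg/mL glucose and 1 mM CaCl2) were preincubated with compound at 37 °C. They were then stimulated with 2.5 µM ionophore A23187 for 10 min at 37 °C and stopped with methanol, with prostaglandin B1 added as standard.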

[2] = target: T2, Polyunsaturated fatty acid 5-lipoxygenase (Homo sapiens, UniProt P09917); assay: Inhibition of 5-LOX
T2 sequence (P09917 whole entry): T1 sequence (whole entry)
Summary of the method: (§2)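 5-LO was human recombinant, expressed in E. coli JM 109 (pT3-5LO). Lysis, ammonium sulfate precipitation and a 100000g spin gave the S100 supernatant used as enzyme source. The assay contained 1 mM ATP and test compound or DMSO vehicle, and the enzyme was incubated with 20 µM arachidonic acid.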

[3] = target: T1, Polyunsaturated fatty acid 5-lipoxygenase (Homo sapiens); assay: Inhibition of 5-LOX at 10 uM; summary of the method: as §2
[4] = target: T2, Polyunsaturated fatty acid 5-lipoxygenase; assay: Inhibition of 5-LOX in A23187 and arachidonic acid-stimulated […]
Summary of the method: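 Human PMNL (10^7/mL in PBS with glucose and 1 mM CaCl2) were preincubated with compound at 37 °C. They were then challenged with 2.5 µM A23187 plus 20 µM exogenous arachidonic acid for 10 min at 37 °C. The reaction was stopped with methanol and 5-LO products were quantified against a prostaglandin B1 standard.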

[5] = target: T2, Polyunsaturated fatty acid 5-lipoxygenase; assay: Inhibition of 5-LOX in A-23187-stimulated PNML; summary of the method: as §1

| inhibition [1] | IC50 [2] | inhibition [3] | IC50 [4] | IC50 [5] | Compound |
| --- | --- | --- | --- | --- | --- |
| 0% |  |  |  |  | CCOC(=O)c1c(N2CCCC2)[nH]c2ccc(O)cc12 |
| 85% | 10 µM | 62% | 4.1 µM | 2.8 µM | CC(Nc1[nH]c2ccc(O)cc2c1C#N)c1ccccc1 (stereo not given) |
| 19% |  | 24% |  |  | CCOC(=O)c1c(Nc2cccnc2)[nH]c2ccc(O)cc12 |
| 76% | 5 µM | 77% |  | 5.2 µM | CCOC(=O)c1c(Nc2ccc(C)cc2)[nH]c2ccc(O)cc12 |
| 65% | 2.3 µM | 80% |  | 7.3 µM | CCOC(=O)c1c(Nc2ccccc2)[nH]c2ccc(O)cc12 |
| 0% |  |  |  |  | Nc1[nH]c2ccc(O)cc2c1C(=O)c1ccccc1 |
| 0% |  |  |  |  | CCOC(=O)c1c(N2CCCCC2)[nH]c2ccc(O)cc12 |
| 15% |  | 61% |  |  | CCOC(=O)c1c(N2CCN(Cc3ccccc3)CC2)[nH]c2ccc(O)cc12 |
| 0% |  |  |  |  | CC(=O)c1c(N)[nH]c2ccc(O)cc12 |
| 0% |  |  |  |  | CCOC(=O)c1c(N(C)C)[nH]c2ccc(O)cc12 |
| 84% | 2.3 µM | 69% | 5.8 µM | 5 µM | CCOC(=O)c1c(N2CCN(c3ccc(Cl)cc3)CC2)[nH]c2ccc(O)cc12 |
| 14% |  | 36% |  |  | CCOC(=O)c1c(N2CCN(c3ccccc3)CC2)n(C)c2ccc(OC)cc12 |
| 93% |  | 86% |  |  | CC(=O)N(O)C/C=C/c1cccc(Oc2ccccc2)c1 |
| 53% | 9.8 µM | 51% | 5.9 µM | 9.7 µM | CCOC(=O)c1c(NC(C)c2ccccc2)[nH]c2ccccc12 (stereo not given) |
| 94% | 3 µM | 72% | 4.6 µM | 1.2 µM | CCOC(=O)c1c(NC(C)c2ccccc2)[nH]c2ccc(O)cc12 (stereo not given) |
| 0% |  |  |  |  | CCOC(=O)c1c(N2CCN(C)CC2)[nH]c2ccc(O)cc12 |
| 22% |  | 81% |  |  | CCOC(=O)c1c(N2CCN(c3ccc(F)cc3)CC2)[nH]c2ccc(O)cc12 |
| 0% |  |  |  |  | CCOC(=O)c1c(N2CCOCC2)[nH]c2ccc(O)cc12 |
| 71% | 7.1 µM | 65% |  | 7.2 µM | C=CCN(CC=C)c1[nH]c2ccc(O)cc2c1C(=O)OCC |
| 0% |  |  |  |  | N#Cc1c(N)[nH]c2ccc(O)cc12 |
| 77% |  | 94% |  |  | COC(=O)c1c(NC(C)c2ccccc2)[nH]c2ccc(O)cc12 (racemic) |
|  | 0.3 µM |  |  | 2.4 µM | CCOC(=O)c1c(Nc2cccc(Cl)c2)[nH]c2ccc(O)cc12 |
| 48% |  | 42% |  |  | COC(=O)c1c(NC(C)c2ccccc2)[nH]c2ccccc12 (stereo not given) |
| 22% | 3.1 µM | 79% |  | > 20 µM | CCOC(=O)c1c(N2CCN(c3ccccc3)CC2)[nH]c2ccc(O)cc12 |
